Assay [1] can be described thus: S. cerevisiae growth inhibition in permissive medium (OD615), pilot counter-assay for S. cerevisiae lifespan shortening project, permissive growth control (AID 705). The conditions noted are these: OD615, 24 h, at 10 µM, stronger effect = higher value. The method in brief:
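assay system = Saccharomyces cerevisiae strain carrying genetically modified DeaD replicative-lifespan system | technique = absorbance (optical density) at 615 nm | buffer or medium = permissive raffinose/galactose medium | timing = cells pre-grown 4 h, then 24 h compound exposure, 30 °C humidified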

Assay [2] in a line: S. cerevisiae growth inhibition in restrictive medium, OD615, pilot screen, restrictive growth control, yeast lifespan reduction project (AID 706;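 active = growth inhibition above a set limit, 3 SD over mean compound inhibition, in both replicates, cut at about 43% in these data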;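 also: modified DeaD lifespan yeast strain shifted to restrictive glucose medium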). The conditions noted are these: OD615, 48 h, at 10 µM, stronger effect = higher value. The method in brief: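 System: modified S. cerevisiae. Buffer or medium: CSMM-D glucose medium. Incubation: 4 h pre-growth plus 48 h compound exposure, 30 °C. Detection: absorbance (optical density) measured at 615 nm.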

A short description of assay [3]: doxorubicin toxicity protection in MRP-1 cells – H69AR cells, CellTiter-Glo, duplicate, MRP-1 activator project, pilot screen (AID 807;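 active = viability increase at or above a cutoff of the median across tested compounds plus 3 SD, cut at about 8.5% in these data, passing the limit was not always enough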;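 also: compound pretreatment 18-22 h then 72 h combined with doxorubicin; 0% = doxorubicin alone and 100% = vehicle without doxorubicin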). Conditions: H69AR viability with doxorubicin, CellTiter-Glo luminescence; at 10 µM; stronger effect = higher value. (In general: In ATP-based viability assays light output follows the ATP content of the culture.)
A short description of assay [4]: viability of HCT116 without oncogenic beta-catenin – human colon tumor cells, pilot screen (AID 823;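 active = cell viability at or below a set limit in both duplicate runs, the limit being the all-compound median minus 4 SD, cut at about 23% in these data, passing the limit was not always enough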;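 also: 0% = wells killed by 20 µM Hyamine and 100% = untreated DMSO cell wells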). Conditions: HCT116 beta-catenin knockout viability, CellTiter-Glo, 60 h; at 10 µM; stronger effect = lower value.
A short description of assay [5]: viability of PTEN-null HCT116 cells – cell-based, HCT116 clonal line, CellTiter-Glo, pilot screen (AID 824;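 active = viability at or below 27.92% in each of two runs, the all-compound median minus 4 SD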;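 also: 0% = 20 µM Hyamine control and 100% = vehicle cell control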). The conditions noted are these: HCT116 PTEN-deleted viability, 60 h, at 10 µM, stronger effect = lower value.
The nature of assay [6]: RAM pathway blockade in budding yeast – dse1pr::URA3 reporter, 5-FOA selection, pilot screen (AID 869;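 active = inhibition over a set limit, the all-compound mean plus 3 SD, in both replicate runs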;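 also: 0% = DMSO wells with no growth and 100% = 10 µM 1-NA-PP1 with full growth; RAM network block rescues cells from 5-FOA so hits raise OD615 growth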). Conditions: S. cerevisiae dse1pr::URA3 5-FOA growth, OD615, 2 d; at 10 µM; stronger effect = higher value; strain carries analog-sensitive mutant Cbk1 kinase.
The nature of assay [7]: RAM signaling pathway blockade in yeast – S. cerevisiae, Pdr1DBD-CYC8 efflux-inhibited sensitized strain, primary screen (AID 1298;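 active = RAM network inhibition above 8.4% in each of two replicates, 3 SD over the compound average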;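 also: 0% = DMSO untreated cells without growth and 100% = 10 µM 1-NA-PP1 full growth; higher means more yeast growth rescued from 5-FOA killing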). The conditions noted are these: S. cerevisiae cbk1-as DSE1-URA3 strain, 5-FOA growth OD615, 2 d; at 50 µM; stronger effect = higher value.

Each structure is given as a SMILES string. Unmarked numbers belong to inactive results. Inconclusive results are not listed. The source made the active and inactive calls.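 The calls were made as follows, unless noted: active = growth inhibition above 25% in both replicates, a cutoff set 3 SD above the mean; inconclusive = above 25% in only one replicate; inactive = the rest.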

The term viability denotes a read-out of living cells in per cent, often relative to untreated cells. One may read the inhibition as the relative decrease from the control value, in per cent. Regarding `CN1CCN(S(=O)(=O)c2ccc(-c3ccc(S(=O)(=O)N4CCN(C)CC4)cc3)cc2)CC1`, the figures for the growth inhibition in assay [1] and in assay [2] were -23.4% and -19.1%, respectively. Besides, the viability increase in assay [3] was 0.84%. Further, the values for the viability in assay [4] and in assay [5] were 96.5% and 96.2%, respectively. In addition, the inhibition in assay [6] was 0.68%. Also, the RAM network inhibition in assay [7] was 0.57%.
`COc1ccc(C(=O)N2CCN(c3c(C)cccc3C)CC2)cc1OC`: the growth inhibition in assay [1] was -19.6%; in assay [2] it was -4.21%. The viability increase in assay [3] is 0.4%. Moreover, the viability is 80.8% in assay [4] and 72% in assay [5]. For the same molecule, in assay [6], the inhibition is 0.89%. For the same molecule, the RAM network inhibition in assay [7] was 1.36%.
`Clc1ccc(-c2nnn(Cc3nc4ccccc4s3)n2)cc1`: the growth inhibition is -2.44% in assay [1] and -17.7% in assay [2]. Besides, the viability increase in assay [3] was -2.27%. Also, the values for the viability in assay [4] and in assay [5] were 92.6% and 96.6%, respectively. For the same molecule, in assay [6], the inhibition was 0.615%. The RAM network inhibition in assay [7] is 2.46%.
With `Cc1ccccc1NC(=O)c1ccc(S(=O)(=O)N(C)C)cc1`, the values for the growth inhibition in assay [1] and in assay [2] were -9.3% and -2.52%, respectively. Besides, the viability increase in assay [3] is 0.67%. In addition, the results for the viability in assay [4] and in assay [5] were 102% and 94%, respectively. Also, in assay [6], the inhibition is 2.17%. The RAM network inhibition in assay [7] was 2.21%.
On to `CCCSc1nc2c(c(=O)n1CC)SC(C)C2` (stereo not given), for which the growth inhibition is -2.71% in assay [1] and -13% in assay [2]. The viability increase in assay [3] was -2.02%. Besides, the viability in assay [4] was 105%; in assay [5], 88.5%. Further, the inhibition in assay [6] was 1.4%. Besides, the RAM network inhibition in assay [7] is 2.48%.
`COc1ccc(C2C=C(c3ccccc3)Nc3nnnn32)cc1` (stereo not given): the growth inhibition in assay [1] was -5.09%; in assay [2] it was 5.53%. Further, the viability increase in assay [3] is 0.19%. Further, the viability in assay [4] was 95.3%; in assay [5], 90.3%. Besides, the inhibition in assay [6] was 0.855%. Moreover, in assay [7], the RAM network inhibition is 5.93%.
For `O=C1CC(c2ccccc2)CN1C(=O)c1ccccc1` (stereo not given), the growth inhibition in assay [1] is 2.52%; in assay [2], -1.8%. Moreover, in assay [3], the viability increase was 1.53%. For the same molecule, the viability is 104% in assay [4] and 98.6% in assay [5]. For the same molecule, in assay [6], the inhibition is 2.67%. In addition, in assay [7], the RAM network inhibition was 6.11%.
In the case of `O=C1CCCc2sc3c(c2N1)CCCCC3`, the growth inhibition is -3.24% in assay [1] and 2.17% in assay [2]. For the same molecule, the viability increase in assay [3] is -0.35%. The values for the viability in assay [4] and in assay [5] were 98.3% and 91.6%, respectively. For the same molecule, the inhibition in assay [6] was 1.12%. Besides, the RAM network inhibition in assay [7] is 3.61%.
Consider `CCOC(=O)c1cn[nH]c1N`, for which the growth inhibition in assay [1] is -3.76%; in assay [2] it was 10.1%. In assay [3], the viability increase was 0%. The viability in assay [4] was 101%; in assay [5] it was 102%. For the same molecule, in assay [6], the inhibition is -0.235%. Further, the RAM network inhibition in assay [7] is 0.61%.
For the molecule `CN(C(=O)c1ccc(=O)[nH]c1)C1(C(=O)NC2CCCCC2)CCCCC1`, the growth inhibition in assay [1] was -7.84%; in assay [2], -8.31%. Besides, in assay [3], the viability increase is -0.61%. Also, the viability in assay [4] was 95.7%; in assay [5], 101%. In addition, the inhibition in assay [6] was 0.78%. For the same molecule, the RAM network inhibition in assay [7] is 1.66%.
With `CCCCNc1cc(=O)n(C)c(=O)[nH]1`, the growth inhibition in assay [1] is -12.2%; in assay [2] it was -4.46%. For the same molecule, the viability increase in assay [3] is -0.6%. Further, the viability in assay [4] was 104%; in assay [5], 96.5%. Also, the inhibition in assay [6] is 1.55%. The RAM network inhibition in assay [7] was 2.98%.
`O=C(Nc1nc(-c2ccccn2)cs1)C1COc2ccccc2O1` (stereo not given): the growth inhibition in assay [1] was 84.5% (active); in assay [2], 96.9% (active). In addition, the viability increase in assay [3] was -0.68%. In addition, the viability was 10.3% (active) in assay [4] and 11.5% (active) in assay [5]. Moreover, the inhibition in assay [6] was 0.255%. Further, the RAM network inhibition in assay [7] is -2.19%.
In the case of `Cc1ccc(C)c2c1sc(=NC(=O)CN1C(=O)CCC1=O)n2C`, the growth inhibition in assay [1] was -15%; in assay [2] it was -2.54%. Besides, the viability increase in assay [3] was -1.69%. The viability in assay [4] is 88%; in assay [5], 83.2%. In assay [6], the inhibition is 2.84%. Besides, the RAM network inhibition in assay [7] was 5.96%.
Take `COC(=O)c1ccc(CSc2nc3c(c(=O)n2-c2ccc(Br)cc2)SCC3)o1`: the growth inhibition was -15.5% in assay [1] and -19.8% in assay [2]. Besides, the viability increase in assay [3] is -3.79%. The viability in assay [4] was 80.9%; in assay [5], 76%. In addition, the inhibition in assay [6] is 1.67%. In addition, the RAM network inhibition in assay [7] was 7.53%.
Consider `Cc1nnc2ccc(N3CCN(C(=O)c4ccccc4)CC3)nn12`, for which the growth inhibition in assay [1] is -4.49%; in assay [2] it was 5.48%. Further, in assay [3], the viability increase is 0.13%. The viability was 98.9% in assay [4] and 95.2% in assay [5]. In addition, in assay [6], the inhibition is 1.42%. For the same molecule, in assay [7], the RAM network inhibition was 2.92%.
